As usually defined, the IC50 is the concentration needed to halve the response being measured. The EC50 is the concentration needed to bring the measured effect to its halfway point.

Here are results for 37 compounds from ChEMBL document CHEMBL1177806, “Synthesis and biological activity of halophenols as potent antioxidant and cytoprotective agents” (Bioorg Med Chem Lett, 2010).

Activity calls are given as the source filed them. No cut-off for these calls is given here.

Assay [1] has as its system HUVEC. As to the kind of experiment: Cytoprotective activity against H2O2-induced cell injury in HUVEC cells at 5 ug/mL after 4 hrs […]. It counts as functional, cell-based. Particulars: Homo sapiens.
Assay [2] can be described thus: Antioxidant activity assessed as DPPH scavenging activity at 100 ug/mL. It counts as functional.
Assay [3] is described as follows: Antioxidant activity assessed as DPPH scavenging activity after 4 hrs […]. It counts as functional.
Assay [4] deals with HUVEC. As to the kind of experiment: Cytoprotective activity against H2O2-induced cell injury in HUVEC cells. It counts as functional, cell-based. Conditions: Homo sapiens. In short, it runs like this:
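Cytoprotection was measured in human umbilical vein endothelial cells (HUVEC) injured with hydrogen peroxide and reported as EC50.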

On to `COc1ccc(C(=O)c2ccc(Cl)cc2)cc1OC`, for which the result in assay [1] and in assay [2] was inactive.

With `O=C(c1ccc(O)c(O)c1)c1ccccc1Cl`, in assay [3], the IC50 came out at 113 µM. Besides, the outcome in assay [1] was inactive.

Take `O=C(c1ccccc1)c1cc(O)c(O)cc1Br`: the IC50 in assay [3] worked out at 84 µM. Moreover, in assay [4], the EC50 came to 11.5 µM. Taken in the same sequence, the figures for `O=C(c1ccc(O)c(Br)c1)c1cc(O)c(O)cc1Br` were 61.6 µM and 2 µM. In the case of `O=C(c1ccc(O)c(O)c1)c1c(Cl)c(O)c(O)c(O)c1Cl`, the IC50 in assay [3] was determined as 87.3 µM. Also, in assay [1], the result was inactive.

Regarding `Oc1ccc(Cc2ccccc2Cl)cc1O`, the IC50 in assay [3] stood at 131 µM. In assay [1], the outcome was inactive. Regarding `Oc1ccc(Cc2ccc(Cl)cc2)cc1O`, the half-maximal inhibitory concentration (IC50) in assay [3] is 202 µM. For the same compound, in assay [4], the EC50 is 8.8 µM.

Consider `COc1ccc(C(=O)c2c(Cl)c(OC)c(OC)c(OC)c2Cl)cc1OC`, for which the outcome in assay [1] and in assay [2] was inactive. With `Oc1cc(Br)c(Cc2ccccc2)cc1O`, in assay [3], the IC50 was found to be 164 µM. Also, the EC50 in assay [4] was determined as 12.2 µM. Turning to `COc1cc(Br)c(C(=O)c2ccccc2)cc1OC`, the result in assay [1] and in assay [2] was inactive. With `COc1ccc(C(=O)c2cc(OC)c(OC)cc2Br)cc1Br`, the result in assay [1] and in assay [2] was inactive. Turning to `COc1ccc(Cc2cc(OC)c(OC)cc2Br)cc1Br`, the result in assay [1] and in assay [2] was inactive. Turning to `O=C(c1ccc(Cl)cc1)c1ccc(O)c(O)c1`, in assay [3], the IC50 was 103 µM. The compound also returned an EC50 in assay [4] of 8.9 µM. `Oc1ccc(Cc2c(Cl)c(O)c(O)c(O)c2Cl)cc1O`: the IC50 in assay [3] was 102 µM. Also, the result in assay [1] was inactive. `COc1ccc(Cc2c(Br)c(OC)c(OC)c(OC)c2Br)cc1OC`: the outcome in assay [1] and in assay [2] was inactive. As for `Cc1cc(C(C)(C)C)c(O)c(C(C)(C)C)c1` [BUTYLATED HYDROXYTOLUENE], the 50% inhibitory concentration (IC50) in assay [3] is 169 µM.

As to `O=C(c1cccc(Cl)c1)c1ccc(O)c(O)c1`, the IC50 in assay [3] came out at 110 µM. Further, a half-maximal effect in assay [4] (EC50) was put at 5 µM. Taken in the same sequence, the figures for `O=C(c1ccccc1)c1cc(O)c(O)c(Br)c1Br` were 87.7 µM and 0.8 µM.

On to `Oc1cc(Br)c(Cc2cc(Br)ccc2O)cc1O`, for which, in assay [3], the IC50 came out at 88.5 µM. The compound further showed an EC50 in assay [4] of 1.1 µM. As for `O=C(c1ccc(O)c(O)c1)c1c(Br)c(O)c(O)c(O)c1Br`, the IC50 in assay [3] was found to be 96.2 µM. For the same compound, in assay [1], the outcome was inactive. For `Oc1cc(Cc2ccccc2)c(Br)c(Br)c1O`, the IC50 in assay [3] was 88 µM. The compound also gave a 50% effective concentration (EC50) in assay [4] of 3.9 µM. The like results for `O=C(c1cc(Br)ccc1O)c1cc(O)c(O)cc1Br` were, in that order, 79.6 µM and 0.4 µM. As to `Oc1ccc(Cc2cccc(Cl)c2)cc1O`, the IC50 in assay [3] is 223 µM. Besides, the result in assay [1] was inactive.

As for `COc1cc(Br)c(C(=O)c2cc(Br)ccc2OC)cc1OC`, the result in assay [1] and in assay [2] was inactive. `COc1ccc(C(=O)c2c(Br)c(OC)c(OC)c(OC)c2Br)cc1OC`: the result in assay [1] and in assay [2] was inactive. Consider `COc1cc(Br)c(Cc2ccccc2)cc1OC`, for which the result in assay [1] and in assay [2] was inactive.

`O=c1c(O)c(-c2ccc(O)c(O)c2)oc2cc(O)cc(O)c12` [QUERCETIN] yielded an EC50 in assay [4] of 18 µM.

Consider `COc1ccc(Cc2c(Cl)c(OC)c(OC)c(OC)c2Cl)cc1OC`, for which the outcome in assay [1] and in assay [2] was inactive. Consider `COc1ccc(Cc2ccc(Cl)cc2)cc1OC`, for which the outcome in assay [1] and in assay [2] was inactive.

In the case of `COc1ccc(Cc2ccccc2Cl)cc1OC`, the outcome in assay [1] and in assay [2] was inactive. Turning to `COc1ccc(Br)cc1Cc1cc(OC)c(OC)cc1Br`, the result in assay [1] and in assay [2] was inactive. Turning to `COc1ccc(C(=O)c2ccccc2)cc1OC`, the result in assay [1] and in assay [2] was inactive.

For the compound `COc1cc(C(=O)c2ccccc2)c(Br)c(Br)c1OC`, the result in assay [1] and in assay [2] was inactive. For the compound `COc1ccc(Cc2cccc(Cl)c2)cc1OC`, the result in assay [1] and in assay [2] was inactive. As for `COc1cc(Cc2ccccc2)c(Br)c(Br)c1OC`, the result in assay [1] and in assay [2] was inactive. In the case of `Oc1cc(Br)c(Cc2ccc(O)c(Br)c2)cc1O`, the IC50 in assay [3] is 87.4 µM. Also, the 50% effective concentration (EC50) in assay [4] was determined as 13 µM. As for `Oc1ccc(Cc2c(Br)c(O)c(O)c(O)c2Br)cc1O`, the half-inhibitory concentration (IC50) in assay [3] came to 84.2 µM. Further, the result in assay [1] was inactive.
